Measurements as given in ChEMBL document CHEMBL1287802, “Convergent synthesis of fluorescence-labeled probes of Annonaceous acetogenins and visualization of their cell distribution” (Bioorg Med Chem, 2010).

Experiments:
Assay type in all cases: functional
[1] = Growth inhibition of human HBC4 cells after 48 hrs by sulforhodamine B assay; conditions: HBC4, 48 h
Method in brief: (§1)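 Tested in the JFCR39 panel of 39 human cancer cell lines. Cells were exposed to compound for 48 h, and growth was measured as the change in total cellular protein by sulforhodamine B colorimetry. GI50 (molar concentration for 50% growth inhibition) was calculated by a previously reported method. Fingerprints were plotted as log differences of each line's GI50 from the panel mean.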

[2] = Growth inhibition of human BSY1 cells after 48 hrs by sulforhodamine B assay; conditions: BSY-1, 48 h; method in brief: as §1
[3] = Growth inhibition of human HBC5 cells after 48 hrs by sulforhodamine B assay; conditions: HBC5, 48 h; method in brief: as §1
MCF7 = assay: Growth inhibition of human MCF7 cells after 48 hrs by sulforhodamine B assay; conditions: MCF7, 48 h; method in brief: as §1
[4] = Growth inhibition of human MDA-MB-23 cells after 48 hrs by sulforhodamine B assay; conditions: MDA-MB-23, 48 h, read-out: pGI50 (converted); method in brief: as §1
U-251 = assay: Growth inhibition of human U251 cells after 48 hrs by sulforhodamine B assay; conditions: U-251, 48 h; method in brief: as §1
SF-268 = assay: Growth inhibition of human SF268 cells after 48 hrs by sulforhodamine B assay; conditions: SF-268, 48 h; method in brief: as §1
SF-295 = assay: Growth inhibition of human SF295 cells after 48 hrs by sulforhodamine B assay; conditions: SF-295, 48 h; method in brief: as §1
SF-539 = assay: Growth inhibition of human SF539 cells after 48 hrs by sulforhodamine B assay; conditions: SF-539, 48 h; method in brief: as §1
SNB-75 = assay: Growth inhibition of human SNB75 cells after 48 hrs by sulforhodamine B assay; conditions: SNB-75, 48 h; method in brief: as §1
SNB-78 = assay: Growth inhibition of human SNB78 cells after 48 hrs by sulforhodamine B assay; conditions: SNB-78, 48 h; method in brief: as §1
HCC 2998 = assay: Growth inhibition of human HCC2998 cells after 48 hrs by sulforhodamine B assay; conditions: HCC 2998, 48 h, read-out: pGI50 (converted); method in brief: as §1
KM12 = assay: Growth inhibition of human KM12 cells after 48 hrs by sulforhodamine B assay; conditions: KM12, 48 h; method in brief: as §1
HT-29 = assay: Growth inhibition of human HT-29 cells after 48 hrs by sulforhodamine B assay; conditions: HT-29, 48 h; method in brief: as §1
NCI-H23 = assay: Growth inhibition of human NCI-H23 cells after 48 hrs by sulforhodamine B assay; conditions: NCI-H23, 48 h; method in brief: as §1
NCI-H226 = assay: Growth inhibition of human NCI-H226 cells after 48 hrs by sulforhodamine B assay; conditions: NCI-H226, 48 h; method in brief: as §1
NCI-H522 = assay: Growth inhibition of human NCI-H522 cells after 48 hrs by sulforhodamine B assay; conditions: NCI-H522, 48 h; method in brief: as §1
NCI-H460 = assay: Growth inhibition of human NCI-H460 cells after 48 hrs by sulforhodamine B assay; conditions: NCI-H460, 48 h; method in brief: as §1
A549 = assay: Growth inhibition of human A549 cells after 48 hrs by sulforhodamine B assay; conditions: A549, 48 h; method in brief: as §1
DMS-273 = assay: Growth inhibition of human DMS273 cells after 48 hrs by sulforhodamine B assay; conditions: DMS-273, 48 h; method in brief: as §1
DMS-114 = assay: Growth inhibition of human DMS114 cells after 48 hrs by sulforhodamine B assay; conditions: DMS-114, 48 h; method in brief: as §1
LOX IMVI = assay: Growth inhibition of human LOXIMVI cells after 48 hrs by sulforhodamine B assay; method in brief: as §1
OVCAR-3 = assay: Growth inhibition of human OVCAR-3 cells after 48 hrs by sulforhodamine B assay; conditions: OVCAR-3, 48 h; method in brief: as §1
OVCAR-4 = assay: Growth inhibition of human OVCAR4 cells after 48 hrs by sulforhodamine B assay; conditions: OVCAR-4, 48 h; method in brief: as §1
OVCAR-5 = assay: Growth inhibition of human OVCAR5 cells after 48 hrs by sulforhodamine B assay; conditions: OVCAR-5, 48 h; method in brief: as §1
OVCAR-8 = assay: Growth inhibition of human OVCAR8 cells after 48 hrs by sulforhodamine B assay; conditions: OVCAR-8, 48 h; method in brief: as §1
SK-OV-3 = assay: Growth inhibition of human SKOV3 cells after 48 hrs by sulforhodamine B assay; conditions: SK-OV-3, 48 h; method in brief: as §1
[5] = Growth inhibition of human RXF631L cells after 48 hrs by sulforhodamine B assay; conditions: RXF 631, 48 h; method in brief: as §1
ACHN = assay: Growth inhibition of human ACHN cells after 48 hrs by sulforhodamine B assay; method in brief: as §1
St-4 = assay: Growth inhibition of human St-4 cells after 48 hrs by sulforhodamine B assay; conditions: St-4, 48 h; method in brief: as §1
[6] = Growth inhibition of human MKN1 cells after 48 hrs by sulforhodamine B assay; conditions: MKN-1, 48 h; method in brief: as §1
MKN-7 = assay: Growth inhibition of human MKN7 cells after 48 hrs by sulforhodamine B assay; conditions: MKN-7, 48 h; method in brief: as §1
MKN-28 = assay: Growth inhibition of human MKN28 cells after 48 hrs by sulforhodamine B assay; conditions: MKN-28, 48 h; method in brief: as §1
MKN-45 = assay: Growth inhibition of human MKN45 cells after 48 hrs by sulforhodamine B assay; conditions: MKN-45, 48 h; method in brief: as §1
MKN-74 = assay: Growth inhibition of human MKN74 cells after 48 hrs by sulforhodamine B assay; conditions: MKN-74, 48 h; method in brief: as §1
DU-145 = assay: Growth inhibition of human DU145 cells after 48 hrs by sulforhodamine B assay; conditions: DU-145, 48 h, read-out: pGI50 (converted); method in brief: as §1
PC-3 = assay: Growth inhibition of human PC3 cells after 48 hrs by sulforhodamine B assay; conditions: PC-3, 48 h; method in brief: as §1
HCT-15 = assay: Growth inhibition of human HCT15 cells after 48 hrs by sulforhodamine B assay; conditions: HCT-15, 48 h; method in brief: as §1
HCT-116 = assay: Growth inhibition of human HCT116 cells after 48 hrs by sulforhodamine B assay; conditions: HCT-116, 48 h; method in brief: as §1

CCCCCCCCCCCC[C@@H](O)[C@H]1CC[C@H]([C@H](O)CCCCCCCCCCCCC2=C[C@H](C)OC2=O)O1 [REL-SOLAMIN]
GI50 [1]: > 100 µM | GI50 [2]: > 100 µM | GI50 [3]: > 100 µM | GI50 (MCF7): 70.8 µM | GI50 [4]: > 100 µM | GI50 (U-251): > 100 µM | GI50 (SF-268): > 100 µM | GI50 (SF-295): > 100 µM | GI50 (SF-539): > 100 µM | GI50 (SNB-75): > 100 µM | GI50 (SNB-78): > 100 µM | GI50 (HCC 2998): > 100 µM | GI50 (KM12): > 100 µM | GI50 (HT-29): > 100 µM | GI50 (NCI-H23): 72.4 µM | GI50 (NCI-H226): > 100 µM | GI50 (NCI-H522): 57.5 µM | GI50 (NCI-H460): > 100 µM | GI50 (A549): > 100 µM | GI50 (DMS-273): > 100 µM | GI50 (DMS-114): 4.37 µM | GI50 (LOX IMVI): 29.5 µM | GI50 (OVCAR-3): > 100 µM | GI50 (OVCAR-4): > 100 µM | GI50 (OVCAR-5): > 100 µM | GI50 (OVCAR-8): > 100 µM | GI50 (SK-OV-3): > 100 µM | GI50 [5]: > 100 µM | GI50 (ACHN): > 100 µM | GI50 (St-4): > 100 µM | GI50 [6]: > 100 µM | GI50 (MKN-7): 12.9 µM | GI50 (MKN-28): 14.1 µM | GI50 (MKN-45): > 100 µM | GI50 (MKN-74): > 100 µM | GI50 (DU-145): > 100 µM | GI50 (PC-3): > 100 µM | GI50 (HCT-15): > 100 µM | GI50 (HCT-116): > 100 µM

C[C@H]1C=C(CCCCCCCCCCCC[C@@H](O)[C@H]2CC[C@H]([C@H](O)CCCCCCCCCNc3ccc([N+](=O)[O-])c4nonc34)O2)C(=O)O1
GI50 [1]: 64.6 µM | GI50 [2]: 33.1 µM | GI50 [3]: 21.9 µM | GI50 (MCF7): 16.2 µM | GI50 [4]: > 100 µM | GI50 (U-251): 75.9 µM | GI50 (SF-268): 89.1 µM | GI50 (SF-295): 7.24 µM | GI50 (SF-539): 33.9 µM | GI50 (SNB-75): 51.3 µM | GI50 (SNB-78): 97.7 µM | GI50 (HCC 2998): > 100 µM | GI50 (KM12): 36.3 µM | GI50 (HT-29): 69.2 µM | GI50 (NCI-H23): 18.6 µM | GI50 (NCI-H226): 22.9 µM | GI50 (NCI-H522): 8.13 µM | GI50 (NCI-H460): 51.3 µM | GI50 (A549): 26.3 µM | GI50 (DMS-273): 19.1 µM | GI50 (DMS-114): 0.01 µM | GI50 (LOX IMVI): 10.7 µM | GI50 (OVCAR-3): 38.9 µM | GI50 (OVCAR-4): 60.3 µM | GI50 (OVCAR-5): 38.9 µM | GI50 (OVCAR-8): 69.2 µM | GI50 (SK-OV-3): 81.3 µM | GI50 [5]: 67.6 µM | GI50 (ACHN): 33.9 µM | GI50 (St-4): 33.1 µM | GI50 [6]: 21.4 µM | GI50 (MKN-7): 0.0525 µM | GI50 (MKN-28): 0.01 µM | GI50 (MKN-45): 43.7 µM | GI50 (MKN-74): 0.191 µM | GI50 (DU-145): > 100 µM | GI50 (PC-3): 29.5 µM | GI50 (HCT-15): 72.4 µM | GI50 (HCT-116): 15.8 µM
